Results published in ChEMBL document CHEMBL2163267, “Novel N-linked aminopiperidine inhibitors of bacterial topoisomerase type II with reduced pK(a): antibacterial agents with an improved safety profile” (J Med Chem, 2012).
Values after ≈ are worked out from the molar mass of the structure shown.

Columns and labels:
[1] = Dissociation constant, pKa of the compound by pH metric assay; type: physicochemical
How it was run: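 pH-metric titration on an automated titrator, run in triplicate. Accuracy about 0.02 log units.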

Escherichia coli = assay: Antibacterial activity against Escherichia coli W3110 after 18 to 24 hrs by CLSI broth microdilution method; type: functional
[2] = Intrinsic clearance in Wistar Han rat hepatocytes measured per 10^6 cells; type: ADME, cell-based, Hepatocyte; conditions: read-out: CLH
[3] = Volume of distribution in Beagle dog at 3 mg/kg, iv administered as bolus dose and 10 mg/kg, po; type: ADME, organism-based, Canis lupus familiaris; conditions: in vivo
[4] = Octanol-phosphate buffer partition coefficient, log D of the compound at pH 7.4 by shake flask method; type: physicochemical
How it was run: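 Shake-flask partition between n-octanol and 10 mM phosphate buffer at pH 7.4. Shaken 1 h at 1200 rpm to reach equilibrium. Phases analysed by LC/UV, with MS for mass confirmation.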

[5] = Clearance in Wistar Han rat at 3 mg/kg, iv administered as bolus dose and 10 mg/kg, po; type: ADME, organism-based; conditions: in vivo
How it was run: (§1)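 Single iv dose (3 mg/kg bolus, or 10 mg/kg infusion, per line). Rats in groups of three, bolus via cannulated jugular vein. Male beagle dogs (n = 3), iv as 15 min infusion, sampled 0 to 24 h. Serial whole-blood samples taken at time intervals. Plasma levels measured by LC-MS/MS. Parameters estimated by non-compartmental analysis.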

[6] = Half life in Beagle dog at 3 mg/kg, iv administered as bolus dose and 10 mg/kg, po; type: ADME, organism-based, Canis lupus familiaris; conditions: in vivo
Streptococcus pneumoniae = assay: Antibacterial activity against penicillin-susceptible Streptococcus pneumoniae D39 after 18 to 24 hrs by CLSI broth microdilution method; type: functional
[7] = Intrinsic clearance in Beagle dog hepatocytes measured per 10^6 cells; type: ADME, cell-based, Canis lupus familiaris, Hepatocyte; conditions: read-out: CLH
Staphylococcus aureus = assay: Antibacterial activity against methicillin-susceptible Staphylococcus aureus after 18 to 24 hrs by CLSI broth microdilution method; type: functional
[8] = Inhibition of Escherichia coli DNA topoisomerase 4 subunit ParC/DNA topoisomerase 4 subunit ParE ATPase activity after 24 hrs by malachite green staining-based colorimetric assay
[9] = Half life in Wistar Han rat at 3 mg/kg, iv administered as bolus dose and 10 mg/kg, po; type: ADME, organism-based; conditions: in vivo; how it was run: as §1
[10] = Volume of distribution in Wistar Han rat at 3 mg/kg, iv administered as bolus dose and 10 mg/kg, po; type: ADME, organism-based; conditions: in vivo; how it was run: as §1
[11] = molecular target: T1, Voltage-gated inwardly rectifying potassium channel KCNH2 (Homo sapiens, UniProt Q12809); assay: Displacement of [3H]-astemizole from human ERG expressed in HEK293 cells after 60 mins by liquid scintillation counter; type: cell-based
T1 sequence (Q12809 whole entry): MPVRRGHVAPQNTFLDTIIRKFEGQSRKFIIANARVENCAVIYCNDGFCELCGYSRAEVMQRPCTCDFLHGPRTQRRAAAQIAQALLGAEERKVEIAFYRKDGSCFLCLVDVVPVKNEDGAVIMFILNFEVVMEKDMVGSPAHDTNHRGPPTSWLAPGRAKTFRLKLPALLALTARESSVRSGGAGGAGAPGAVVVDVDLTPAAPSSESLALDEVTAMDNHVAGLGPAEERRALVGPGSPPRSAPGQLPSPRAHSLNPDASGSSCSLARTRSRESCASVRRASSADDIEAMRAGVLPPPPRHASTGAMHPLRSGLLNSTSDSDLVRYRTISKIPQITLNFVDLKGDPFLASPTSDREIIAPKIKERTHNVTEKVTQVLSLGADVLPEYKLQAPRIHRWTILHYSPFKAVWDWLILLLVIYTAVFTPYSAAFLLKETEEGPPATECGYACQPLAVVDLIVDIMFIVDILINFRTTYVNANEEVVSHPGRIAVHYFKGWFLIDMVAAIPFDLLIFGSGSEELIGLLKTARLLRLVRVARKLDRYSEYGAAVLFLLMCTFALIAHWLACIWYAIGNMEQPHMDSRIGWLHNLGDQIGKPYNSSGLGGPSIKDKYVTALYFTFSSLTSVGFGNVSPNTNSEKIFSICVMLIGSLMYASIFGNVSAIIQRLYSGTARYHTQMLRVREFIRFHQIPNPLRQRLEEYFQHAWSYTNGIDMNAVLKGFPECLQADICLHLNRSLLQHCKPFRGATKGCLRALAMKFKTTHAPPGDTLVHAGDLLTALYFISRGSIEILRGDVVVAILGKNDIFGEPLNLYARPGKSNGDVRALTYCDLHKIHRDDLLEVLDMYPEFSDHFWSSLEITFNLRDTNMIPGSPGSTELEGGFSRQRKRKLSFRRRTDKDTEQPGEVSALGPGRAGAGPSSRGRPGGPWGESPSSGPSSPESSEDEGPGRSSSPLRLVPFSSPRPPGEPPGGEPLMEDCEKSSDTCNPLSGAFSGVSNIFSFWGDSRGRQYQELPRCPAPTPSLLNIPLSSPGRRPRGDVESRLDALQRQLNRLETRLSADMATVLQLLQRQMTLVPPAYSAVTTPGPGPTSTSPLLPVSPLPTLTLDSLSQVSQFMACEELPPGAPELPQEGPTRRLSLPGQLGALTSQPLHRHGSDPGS

[12] = AUC in Beagle dog at 3 mg/kg, iv administered as bolus dose; type: ADME, organism-based, Canis lupus familiaris; design: dose 3 mg/kg, route intravenous; conditions: plasma
Cavia porcellus = assay: Cardiotoxicity in iv dosed guinea pig assessed as MAPD90 prolongation at 16 uM free plasma concentration; type: toxicity, organism-based; conditions: in vivo
How it was run: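 Male guinea pigs anaesthetized with Nembutal, tracheotomized and mechanically ventilated. Compound given iv in two 17 min infusion periods with cardiac pacing. Monophasic action potential recorded continuously and MAPD90 taken. Blood drawn at each dose level for plasma concentration. Vehicle controls run in separate cohorts; n = 6.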

[13] = Oral bioavailability in Beagle dog at 10 mg/kg; type: ADME, organism-based, Canis lupus familiaris; conditions: in vivo
How it was run: (§2)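 Bioavailability from a 10 mg/kg oral dose, by gavage in rats (groups of three) or orally in male beagle dogs (n = 3). Plasma sampled serially over time (dogs 0 to 24 h). Levels measured by LC-MS/MS and referenced to iv dosing. Parameters from non-compartmental analysis.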

[14] = Oral bioavailability in Wistar Han rat at 10 mg/kg; type: ADME, organism-based; conditions: in vivo; how it was run: as §2
[15] = Clearance in Beagle dog at 3 mg/kg, iv administered as bolus dose and 10 mg/kg, po; type: ADME, organism-based, Canis lupus familiaris; conditions: in vivo
[16] = AUC in Wistar Han rat at 3 mg/kg, iv administered as bolus dose; type: ADME, organism-based; design: dose 3 mg/kg, route intravenous; conditions: plasma; how it was run: as §1
Pseudomonas aeruginosa = assay: Antibacterial activity against Pseudomonas aeruginosa PAO1 after 18 to 24 hrs by CLSI broth microdilution method; type: functional
[17] = Fraction unbound in human plasma at 10 uM by equilibrium dialysis method; type: ADME, cell-free
How it was run: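 Equilibrium dialysis. Compound at 10 μM in the plasma (donor) chamber against phosphate buffer, rotated at 37 °C for 16 h. Drug in the plasma and buffer samples quantified by LC-MS/MS after methanol protein precipitation with internal standard. Standard curve 10 nM to 10 μM.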

[18] = molecular target: T1, Voltage-gated inwardly rectifying potassium channel KCNH2; assay: Inhibition of human ERG by Ionworks assay

In the case of `N#Cc1ccc2ccc(=O)n(CCN3CCC(NCc4cc5c(cn4)OCCO5)CC3)c2c1`, the pKa [1] is reported as 8.27, the MIC (Escherichia coli) is reported as 0.5 mg/L (≈ 1.12 µM) and the hepatocyte CLint [2] is reported as 42 µL/min/1e6 cells. The Vd [3] was 8 L/kg, the logD [4] was 0.68 and the clearance [5] was 7.62 L/h/kg. For the same compound, the half-life [6] was 8.4 h, the MIC (Streptococcus pneumoniae) was 0.08 mg/L (≈ 0.18 µM) and the hepatocyte CLint [7] was 1.8 µL/min/1e6 cells. For the same compound, the MIC (Staphylococcus aureus) was 0.03 mg/L (≈ 0.0673 µM), the IC50 [8] was 0.0032 µM and the half-life [9] was 3 h. For the same compound, the Vd [10] was 21 L/kg, the IC50 [11] was 39 µM and the AUC [12] was 2.6 µg·h/mL. For the same compound, the Activity (Cavia porcellus) was > 10%, the bioavailability [13] was 72% and the bioavailability [14] was 31%. For the same compound, the clearance [15] was 1.08 L/h/kg, the AUC [16] was 0.37 µg·h/mL and the MIC (Pseudomonas aeruginosa) was > 8 mg/L. It also gave a fraction unbound at 10 µM [17] of 0.28 and an IC50 [18] of 44 µM.
`COc1ccc2ncc(=O)n(CCN3CCC(NCc4ccc5c(n4)NC(=O)CO5)CC3)c2c1` showed a pKa [1] of 8.42, an MIC (Escherichia coli) of 0.13 mg/L (≈ 0.28 µM) and a hepatocyte CLint [2] of 26 µL/min/1e6 cells. It also gave a Vd [3] of 2 L/kg, a logD [4] of 0.6 and a clearance [5] of 15.1 L/h/kg. The MIC (Streptococcus pneumoniae) was 0.08 mg/L (≈ 0.172 µM), the hepatocyte CLint [7] was < 1 µL/min/1e6 cells and the MIC (Staphylococcus aureus) was 0.03 mg/L (≈ 0.0646 µM). It also gave an IC50 [8] of 0.0022 µM, a Vd [10] of 23 L/kg and an AUC [12] of 6.8 µg·h/mL. The clearance [15] was 0.51 L/h/kg, the AUC [16] was 0.19 µg·h/mL and the MIC (Pseudomonas aeruginosa) was 1 mg/L (≈ 2.15 µM). The fraction unbound at 10 µM [17] was 0.26.
